For test [1], the target named is Delta-type opioid receptor (Mus musculus, UniProt P32300). Briefly: Agonist activity at delta opioid receptor assessed as inhibition of electrically stimulated ICR mouse vas deferens contraction. It is filed as functional, tissue-based. The procedure, abridged: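 Vas deferens from male ICR mice, in 20 mL baths at 0.5 g tension, Mg-free oxygenated Krebs, 37 °C; electrical stimulation 0.1 Hz, 2.0 ms pulses, supramaximal voltage. Cumulative addition to maximal inhibition; integrity checked with 10 nM DPDPE. IC50 by Hill-equation nonlinear least-squares fit, at least four tissues.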

In test [2] the target is T1, Mu-type opioid receptor (Rattus norvegicus, UniProt P33535). Briefly: Displacement of [3H]DAMGO from rat mu opioid receptor expressed in HN9.10 cells. Type of test: cell-based. The procedure, abridged:
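HN9.10 cell membranes (50 μg) expressing rMOR, 10 test concentrations with 1.0 nM [3H]DAMGO in 50 mM Tris pH 7.4 with peptidase inhibitors and BSA, 3 h at 25 °C, duplicates; filtration, scintillation counting. Nonspecific with 10 μM naloxone. Ki by Cheng–Prusoff.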
(In general: In a radioligand displacement assay an active substance lowers the binding of a labelled ligand.)

Test [3] has as its target T2, Gastrin/cholecystokinin type B receptor (Homo sapiens, UniProt P32239).
T2 sequence (P32239 whole entry): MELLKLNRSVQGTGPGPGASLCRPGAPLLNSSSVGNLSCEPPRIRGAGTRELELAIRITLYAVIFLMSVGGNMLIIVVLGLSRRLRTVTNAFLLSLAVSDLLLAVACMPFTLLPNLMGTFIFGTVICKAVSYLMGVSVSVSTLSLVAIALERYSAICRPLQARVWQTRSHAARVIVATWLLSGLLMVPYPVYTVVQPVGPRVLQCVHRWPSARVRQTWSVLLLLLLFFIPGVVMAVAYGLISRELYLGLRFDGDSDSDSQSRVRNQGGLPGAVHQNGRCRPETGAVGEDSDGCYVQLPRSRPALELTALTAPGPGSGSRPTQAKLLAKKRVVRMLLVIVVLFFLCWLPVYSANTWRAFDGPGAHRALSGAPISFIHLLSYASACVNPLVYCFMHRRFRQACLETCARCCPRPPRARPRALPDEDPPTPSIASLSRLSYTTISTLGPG
The test is described as follows: Displacement of [125I]CCK-8(SO3) from human CCK2 receptor expressed in HEK293 cells. It is filed as cell-based.

The target in test [4] is T3, Cholecystokinin receptor type A (Homo sapiens, UniProt P32238).
T3 sequence (P32238 whole entry): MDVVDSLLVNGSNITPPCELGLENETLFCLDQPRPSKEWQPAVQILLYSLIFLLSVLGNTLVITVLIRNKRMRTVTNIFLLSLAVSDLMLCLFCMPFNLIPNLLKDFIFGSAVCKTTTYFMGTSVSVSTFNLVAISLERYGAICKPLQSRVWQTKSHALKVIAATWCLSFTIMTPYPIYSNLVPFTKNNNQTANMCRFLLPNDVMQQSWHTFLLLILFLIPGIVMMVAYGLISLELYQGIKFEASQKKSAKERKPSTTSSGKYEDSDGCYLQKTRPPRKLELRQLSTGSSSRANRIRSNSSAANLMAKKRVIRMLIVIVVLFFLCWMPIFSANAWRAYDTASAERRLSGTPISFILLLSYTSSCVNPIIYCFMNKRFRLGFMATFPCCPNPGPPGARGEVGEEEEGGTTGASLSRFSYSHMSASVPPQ
The test is described as follows: Displacement of [125I]CCK-8(SO3) from human CCK1 receptor expressed in HEK293 cells. Type of test: cell-based.

Test [5] deals with T4, Delta-type opioid receptor (Homo sapiens, UniProt P41143). The test is described as follows: Displacement of [3H]DPDPE from human delta opioid receptor expressed in HN9.10 cells. It is filed as cell-based. In outline:
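HN9.10 cell membranes (50 μg) expressing hDOR, 10 test concentrations with 1.0 nM [3H]DPDPE in 50 mM Tris pH 7.4 with peptidase inhibitors and BSA, 3 h at 25 °C, duplicates; filtration, scintillation counting. Nonspecific with 10 μM naloxone. Ki by Cheng–Prusoff.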

For test [6], the target named is T1, Mu-type opioid receptor. Briefly: (§1) Activity against [35S]GTP-gamma-S binding to rat mu opioid receptor expressed in HN9.10 cells. Type of test: functional, cell-based. In outline: (§2)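 Membranes (10 μg) from HN9.10 cells stably expressing hDOR or rMOR; various drug concentrations in duplicate or triplicate, 90 min at 30 °C in HEPES pH 7.4 with GDP, MgCl2, NaCl, 0.1 nM [35S]GTPγS; filtration, scintillation counting.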

Test [7] has as its target Mu-type opioid receptor (Rattus norvegicus) (UniProt P33535). The test is described as §1. Type of test: functional, cell-based. In outline:
as §2

Test [8] deals with T2, Gastrin/cholecystokinin type B receptor. The test is described as follows: Antagonist activity at CCK2 receptor expressed in HEK293 cells assessed as accumulation of [3H]inositol phosphates by PI assay. It is filed as functional, cell-based.
For test [9], the target named is T3, Cholecystokinin receptor type A. The test is described as follows: Antagonist activity at CCK1 receptor expressed in HEK 293 cells assessed as accumulation of [3H]inositol phosphates by PI assay. It is filed as functional, cell-based, HEK293.
In test [10] the target is Mu-type opioid receptor (Cavia porcellus, UniProt P97266). Briefly: Agonist activity at mu opioid receptor assessed as inhibition of electrically stimulated Hartley guinea pig ileum contraction. Type of test: functional, tissue-based. The procedure, abridged:
(§3)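 Longitudinal muscle–myenteric plexus strips from male Hartley guinea pig ileum, 1 g tension, oxygenated Krebs at 37 °C; 0.1 Hz, 0.4 ms supramaximal stimulation. […] Integrity checked with 10 nM PL-017. Hill-equation fit, at least four tissues.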

Test [11] addresses T4, Delta-type opioid receptor. The test is described as follows: Activity against [35S]GTP-gamma-S binding to human delta opioid receptor expressed in HN9.10 cells. Type of test: functional, cell-based. The procedure, abridged: as §2
Test [12] deals with T5, Cholecystokinin receptor type A (Homo sapiens) (UniProt P32238).
T5 sequence (whole entry): T3 sequence (P32238 whole entry)
The conditions noted are these: HEK293.

For test [13], the target named is Delta-type opioid receptor (Mus musculus) (UniProt P32300). Briefly: Agonist activity at delta opioid receptor assessed as inhibition of electrically stimulated ICR mouse vas deferens contraction at 1 uM. Type of test: functional, tissue-based.
In test [14] the target is Mu-type opioid receptor (Cavia porcellus) (UniProt P97266). Briefly: Agonist activity at mu opioid receptor assessed as inhibition of electrically stimulated Hartley guinea pig ileum contraction at 1 uM. Type of test: functional, tissue-based. The procedure, abridged:
as §3

For test [15], the target named is T6, Gastrin/cholecystokinin type B receptor (Homo sapiens) (UniProt P32239).
T6 sequence (whole entry): T2 sequence (P32239 whole entry)
Particulars: HEK293.

Calls of active or inactive are those of the source. The calls are words filed in the database; no cut-off is given here. Where a SMILES comes first, the peptide text is derived from it. [ ]: non-standard residue; d: D form. NMeNle = CCCC[C@H](NC)C(=O)O

Mu-type opioid receptor (Cavia porcellus), sequence (P97266 whole entry): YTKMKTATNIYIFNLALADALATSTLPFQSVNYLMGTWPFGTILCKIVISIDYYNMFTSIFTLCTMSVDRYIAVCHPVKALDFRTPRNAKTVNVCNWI
Mu-type opioid receptor (Cavia porcellus, UniProt P97266), sequence (P97266 whole entry): as above
Delta-type opioid receptor (Mus musculus, UniProt P32300), sequence (P32300 whole entry): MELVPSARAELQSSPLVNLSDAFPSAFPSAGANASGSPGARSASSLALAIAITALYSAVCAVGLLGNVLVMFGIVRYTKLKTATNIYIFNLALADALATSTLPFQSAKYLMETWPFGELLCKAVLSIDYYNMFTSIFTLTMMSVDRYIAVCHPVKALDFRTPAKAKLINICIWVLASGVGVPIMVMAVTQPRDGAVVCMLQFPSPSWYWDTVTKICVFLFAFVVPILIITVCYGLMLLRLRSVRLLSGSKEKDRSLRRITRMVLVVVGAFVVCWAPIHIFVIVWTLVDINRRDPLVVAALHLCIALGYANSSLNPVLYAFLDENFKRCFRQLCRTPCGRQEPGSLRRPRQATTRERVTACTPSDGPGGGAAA
T4 sequence (P41143 whole entry): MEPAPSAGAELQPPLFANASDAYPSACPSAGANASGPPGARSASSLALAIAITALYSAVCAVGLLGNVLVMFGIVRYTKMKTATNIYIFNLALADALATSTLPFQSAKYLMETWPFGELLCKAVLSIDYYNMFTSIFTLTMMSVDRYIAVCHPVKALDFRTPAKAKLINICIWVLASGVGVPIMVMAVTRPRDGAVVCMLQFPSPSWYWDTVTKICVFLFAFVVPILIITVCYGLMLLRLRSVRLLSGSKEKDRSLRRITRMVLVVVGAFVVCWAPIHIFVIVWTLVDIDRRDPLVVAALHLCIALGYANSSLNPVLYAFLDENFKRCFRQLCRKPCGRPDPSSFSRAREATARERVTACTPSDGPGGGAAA
T1 sequence (P33535 whole entry): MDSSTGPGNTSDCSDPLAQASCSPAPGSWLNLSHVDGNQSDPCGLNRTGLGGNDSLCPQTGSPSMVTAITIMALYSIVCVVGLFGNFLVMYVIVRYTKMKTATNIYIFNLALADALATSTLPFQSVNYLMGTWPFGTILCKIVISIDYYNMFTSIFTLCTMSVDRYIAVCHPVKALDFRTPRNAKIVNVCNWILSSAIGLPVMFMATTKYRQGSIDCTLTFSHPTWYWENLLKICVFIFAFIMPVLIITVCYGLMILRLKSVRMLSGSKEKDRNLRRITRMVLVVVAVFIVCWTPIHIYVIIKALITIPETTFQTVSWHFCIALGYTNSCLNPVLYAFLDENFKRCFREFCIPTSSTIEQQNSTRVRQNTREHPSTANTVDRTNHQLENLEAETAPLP
Mu-type opioid receptor (Rattus norvegicus), sequence (P33535 whole entry): as above
Delta-type opioid receptor (Mus musculus), sequence (P32300 whole entry): as the sequence (P32300 whole entry) above

Take `CCCC[C@H](NC(=O)[C@H](Cc1c[nH]c2ccccc12)NC(=O)CNC(=O)[C@@H](CCCC)NC(=O)[C@@H](N)Cc1ccc(O)cc1)C(=O)N[C@@H](CC(=O)O)C(=O)N[C@@H](Cc1ccccc1)C(N)=O`: the IC50 (in general, the concentration at which inhibition is half-maximal) in test [1] was 23 nM; at Mu-type opioid receptor [2], 60.3 nM; in test [3], 15.1 nM; in test [4] it was 9.55 nM; in test [5] it was 6.03 nM; at Mu-type opioid receptor [10], 210 nM. For the same compound, the Ki (in general, the dissociation constant of the complex between target and ligand, obtained from inhibition or displacement) at Mu-type opioid receptor [2] came to 26 nM; in test [3], 15 nM; in test [4] it was 9.6 nM; in test [5] it was 2.6 nM. Moreover, the EC50 (commonly the concentration that produces a half-maximal response) at Mu-type opioid receptor [6] was 0.46 nM; in test [8] it was 1900 nM; in test [9] it was 2500 nM; in [11] it was 4.5 nM. Besides, the Emax (as a rule, the size of the effect at its maximum, as opposed to the concentration needed) in test [7] came out at 88%; in test [11], 81%.
Take `CCCC[C@@H](C(=O)N[C@@H](CC(=O)O)C(=O)N[C@@H](Cc1ccccc1)C(N)=O)N(C)C(=O)[C@H](Cc1c[nH]c2ccccc12)NC(=O)CNC(=O)CNC(=O)[C@@H](N)Cc1ccc(O)cc1` (H-YGGW[NMeNle]DF-NH2): the half-inhibitory concentration (IC50) in test [1] is 220 nM; on Mu-type opioid receptor [2] it was 550 nM; in test [3] it was 4.79 nM; in [5] it was 200 nM; at Mu-type opioid receptor [10], 4200 nM. The Ki was found to be 240 nM on Mu-type opioid receptor [2], 4.8 nM in test [3] and 85 nM in [5]. Further, the “Log EC50” value in [12] was “inactive”. Besides, the EC50 at Mu-type opioid receptor [6] worked out at 2 nM; in test [8], 32 nM; in test [11], 76 nM. Moreover, the figures for the maximum response (Emax) in test [7] and in test [11] were 100% and 68%, respectively.
As to `CCCC[C@@H](C(=O)N[C@@H](CC(=O)O)C(=O)N[C@@H](Cc1ccccc1)C(N)=O)N(C)C(=O)[C@H](Cc1c[nH]c2ccccc12)NC(=O)CNC(=O)[C@@H]1CCCN1C(=O)[C@@H](N)Cc1ccc(O)cc1`, the inhibition (in general, the percentage by which the read-out fell short of the control) came out at 5% in [13] and 1.2% in [14]. The half-maximal inhibitory concentration (IC50) in test [3] was 0.219 nM; in test [5] it was 3390 nM. Also, the inhibitory constant (Ki) in test [3] was 0.22 nM; in test [5] it was 1500 nM.
Regarding `CCCC[C@@H](NC(=O)[C@@H](N)Cc1ccc(O)cc1)C(=O)NCC(=O)N[C@H](Cc1c[nH]c2ccccc12)C(=O)N(C)[C@@H](CCCC)C(=O)N[C@@H](CC(=O)O)C(=O)N[C@@H](Cc1ccccc1)C(N)=O`, the IC50 in test [1] was 700 nM; at Mu-type opioid receptor [2], 2880 nM; in [3] it was 1100 nM; in test [4], 9120 nM; in test [5], 724 nM. Moreover, the Ki at Mu-type opioid receptor [2] stood at 1200 nM; in test [3], 1100 nM; in test [4] it was 910 nM; in test [5], 310 nM. Also, the inhibition in [14] is 8.8%. Further, the “Log EC50” value in test [15] and in test [12] was “inactive” each time. In addition, the EC50 on Mu-type opioid receptor [6] amounted to 250 nM. The compound also showed a maximal effect (Emax) in test [7] of 47%.
On to `CCCC[C@@H](C(=O)N[C@@H](CC(=O)O)C(=O)N[C@@H](Cc1ccccc1)C(N)=O)N(C)C(=O)[C@H](Cc1c[nH]c2ccccc12)NC(=O)CNC(=O)[C@H]1CCCN1C(=O)[C@@H](N)Cc1ccc(O)cc1`, for which the IC50 in [1] was 890 nM; at Mu-type opioid receptor [2] it was 6030 nM; in test [3], 2.69 nM; in test [4], 10500 nM; in test [5] it was 200 nM. Moreover, the Ki is 2600 nM on Mu-type opioid receptor [2], 2.7 nM in test [3], over 10000 nM in [4] and 85 nM in test [5]. Moreover, the inhibition in test [14] was determined as 13%. The figures for the half-maximal effective concentration (EC50) (at Mu-type opioid receptor [6]; in [8]; in test [11]) were 900 nM, 36 nM and 890 nM, respectively. The Emax in [7] worked out at 210%; in test [11], 110%.
Regarding `CCCC[C@H](NC(=O)[C@@H](Cc1c[nH]c2ccccc12)NC(=O)CNC(=O)[C@@H](CCCC)NC(=O)[C@@H](N)Cc1ccc(O)cc1)C(=O)N[C@@H](CC(=O)O)C(=O)N[C@@H](Cc1ccccc1)C(N)=O`, the concentration for half-maximal inhibition (IC50) is 310 nM in test [1]; 631 nM on Mu-type opioid receptor [2]; 2190 nM in test [3]; 47.9 nM in test [5]; 1000 nM on Mu-type opioid receptor [10]. Moreover, the figures for the inhibitory constant (Ki) (on Mu-type opioid receptor [2]; in [3]; in [5]) were 270 nM, 2200 nM and 20 nM, respectively. For the same compound, the “Log EC50” value in test [15] is “inactive”. For the same compound, the EC50 was 20 nM on Mu-type opioid receptor [6] and 4.1 nM in test [11]. Besides, the Emax came out at 110% in test [7] and 75% in [11].
With `CCCC[C@H](NC(=O)[C@H](Cc1c[nH]c2ccccc12)NC(=O)CNC(=O)[C@@H](Cc1ccccc1)NC(=O)[C@@H](N)Cc1ccc(O)cc1)C(=O)N[C@@H](CC(=O)O)C(=O)N[C@@H](Cc1ccccc1)C(N)=O`, the IC50 in test [1] was 12 nM; on Mu-type opioid receptor [2] it was 79.4 nM; in test [3], 25.7 nM; in test [4] it was 97.7 nM; in test [5], 0.427 nM; at Mu-type opioid receptor [10], 420 nM. In addition, the Ki on Mu-type opioid receptor [2] was 34 nM; in test [3], 26 nM; in [4] it was 98 nM; in test [5], 0.2 nM. Further, the EC50 on Mu-type opioid receptor [6] was 1.4 nM; in [8] it was 110 nM; in [9] it was 300 nM; in [11] it was 0.9 nM. The maximal effect (Emax) in [7] was 180%; in [11], 170%.

The values are drawn from ChEMBL document CHEMBL1147663, “Structure-activity relationships of bifunctional peptides based on overlapping pharmacophores at opioid and cholecystokinin receptors” (J Med Chem, 2006).
